According to ChEMBL document CHEMBL1157779, “Merging the structural motifs of functionalized amino acids and alpha-aminoamides: compounds with significant anticonvulsant activities” (J Med Chem, 2010):
Calls of active or inactive are those of the source. No cut-off for these calls is given here.

Legend:
[1] = Toxicity in ip dosed albino mouse after 0.5 hrs by rotarod test; assay type: organism-based; conditions: albino, in vivo
[2] = tested on: Mus musculus; assay: Anticonvulsant activity in ip dosed albino mouse assessed as inhibition of maximal electroshock-induced seizures after 4 hrs; assay type: functional
How it was run: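 Male albino Carworth Farms No. 1 mice given compound ip; maximal electroshock applied and protection scored as blockade of hind limb extension; identification screening, then ED50 (mg/kg) from quantitative testing for active compounds.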

[3] = tested on: Mus musculus; assay: Anticonvulsant activity in ip dosed albino mouse assessed as inhibition of maximal electroshock-induced seizures after 0.5 hrs; assay type: functional
[4] = tested on: Mus musculus; assay: Anticonvulsant activity in ip dosed albino mouse assessed as inhibition of maximal electroshock-induced seizures after […]; assay type: functional
[5] = (§1) Behavioral toxicity in po dosed Sprague-Dawley albino rat after 1 hr; assay type: organism-based; conditions: Sprague-Dawley, in vivo
How it was run: (§2)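 Oral dosing in male albino Sprague-Dawley rats with behavioral toxicity observation at set times after dosing, doses up to 500 mg/kg.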

[6] = species: Mus musculus; assay: Protective index, ratio of TD50 for albino mouse to anticonvulsant ED50 for albino mouse; assay type: functional
[7] = species: Rattus norvegicus; assay: Protective index, ratio of TD50 for Sprague-Dawley albino rat to anticonvulsant ED50 for Sprague-Dawley albino rat; assay type: functional
How it was run: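 Rat, oral: behavioral-toxicity TD50 divided by MES ED50, both in mg/kg.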

[8] = tested on: Mus musculus; assay: Anticonvulsant activity in albino mouse assessed as protection against subcutaneous metrazole-induced seizures up to 300 mg/kg, ip after 4 hrs; assay type: functional, organism-based; parameters: dose 300 mg/kg
How it was run: (§3)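 Male albino Carworth Farms No. 1 mice dosed ip under NIH Anticonvulsant Screening Program; subcutaneous Metrazol seizure challenge at 0.5 and 4 h after doses up to 300 mg/kg.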

[9] = tested on: Mus musculus; assay: Anticonvulsant activity in albino mouse assessed as protection against subcutaneous metrazole-induced seizures up to 300 mg/kg, ip after 0.5 hrs; assay type: functional, organism-based; parameters: dose 300 mg/kg; how it was run: as §3
[10] = (§4) Behavioral toxicity in po dosed Sprague-Dawley albino rat; assay type: organism-based; conditions: Sprague-Dawley, in vivo
[11] = tested on: Mus musculus; assay: Antiinflammatory activity in albino mouse assessed as reduction in formalin-induced late inflammation at 16 mg/kg, ip; assay type: functional, organism-based; parameters: dose 16 mg/kg
[12] = Toxicity in ip dosed albino mouse after 4 hrs by rotarod test; assay type: organism-based; conditions: in vivo
How it was run: (§5)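 Male albino Carworth Farms No. 1 mice dosed ip; neurological impairment by rotorod test at set times; TD50 (mg/kg) determined for compounds active in MES.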

[13] = tested on: Rattus norvegicus; assay: Anticonvulsant activity in po dosed Sprague-Dawley albino rat assessed as inhibition of maximal electroshock-induced seizures after 4 hrs; assay type: functional
How it was run: (§6)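 Male albino Sprague-Dawley rats dosed orally; maximal electroshock seizures, protection scored as blockade of hind limb extension, tested at set times after dosing; ED50 in mg/kg from quantitative evaluation for active compounds.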

[14] = tested on: Mus musculus; assay: Anticonvulsant activity in ip dosed albino mouse assessed as inhibition of maximal electroshock-induced seizures after 1 hr; assay type: functional
How it was run: (§7)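 Male albino Carworth Farms No. 1 mice dosed intraperitoneally; screened via the NIH Anticonvulsant Screening Program. Protection scored as blocking of hind limb extension after maximal electroshock. Median effective dose (ED50, mg/kg) obtained in quantitative evaluations of active compounds. Rotorod test gave TD50 for neurological impairment, and PI = TD50/ED50.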

[15] = Behavioral toxicity in po dosed Sprague-Dawley albino rat after 4 hrs; assay type: organism-based; conditions: Sprague-Dawley, in vivo; how it was run: as §2
[16] = tested on: Rattus norvegicus; assay: Anticonvulsant activity in po dosed Sprague-Dawley albino rat assessed as inhibition of maximal electroshock-induced seizures; assay type: functional; how it was run: as §6
[17] = tested on: Rattus norvegicus; assay: as §1; assay type: organism-based; conditions: in vivo, 1 h; how it was run: as §2
[18] = tested on: Mus musculus; assay: Anticonvulsant activity in ip dosed albino mouse assessed as inhibition of maximal electroshock-induced seizures after 2 hrs; assay type: functional
[19] = tested on: Rattus norvegicus; assay: Anticonvulsant activity in po dosed Sprague-Dawley albino rat assessed as inhibition of maximal electroshock-induced seizures after 1 hr; assay type: functional; how it was run: as §6
[20] = Toxicity in ip dosed albino mouse by rotarod test; assay type: organism-based; conditions: in vivo; how it was run: as §5
[21] = tested on: Rattus norvegicus; assay: as §4; assay type: organism-based; conditions: in vivo
[22] = tested on: Mus musculus; assay: Anticonvulsant activity in ip dosed albino mouse assessed as protection against 6 Hz electric shock-induced seizures after […]; assay type: functional
[23] = tested on: Mus musculus; assay: Anticonvulsant activity in ip dosed albino mouse assessed as protection against 6 Hz electric shock-induced seizures after 0.5 hrs; assay type: functional
How it was run: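 Psychomotor 6 Hz (32 mA) seizure model in male albino Carworth Farms No. 1 mice given compound ip; ED50 in mg/kg.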

[24] = tested on: Rattus norvegicus; assay: Anticonvulsant activity in po dosed Sprague-Dawley albino rat assessed as inhibition of maximal electroshock-induced seizures after 0.25 to 2 hrs; assay type: functional; how it was run: as §6
[25] = Behavioral toxicity in po dosed Sprague-Dawley albino rat after 0.25 to 4 hrs; assay type: organism-based; conditions: in vivo; how it was run: as §2
[26] = tested on: Mus musculus; assay: Anticonvulsant activity in ip dosed albino mouse assessed as inhibition of maximal electroshock-induced seizures; assay type: functional; conditions: read-out: ED50; how it was run: as §7

**Q.** With `COC[C@@H](NC(C)=O)C(=O)NCc1ccc(OCCc2cccc(F)c2)cc1` as the compound, how does the TD50 at 0.5 h [1] read?
**A.** 30 mg/kg

**Q.** What about the ED50 [2] of the same compound?
**A.** 30 mg/kg

**Q.** And the ED50 [3]?
**A.** 30 mg/kg

**Q.** For `COC[C@@H](NC(C)=O)C(=O)NCc1ccc(OCc2ccccc2)cc1`, which ED50 [4] is on record?
**A.** 5.8 mg/kg

**Q.** And the TD50 at 1 h [5]?
**A.** > 250 mg/kg

**Q.** What about the “Ratio TD50/ED50” value [6] of the same compound?
**A.** 3.8

**Q.** What about the “Ratio TD50/ED50” value [7] of the same compound?
**A.** >45

**Q.** What does the source list for `COC[C@@H](NC(C)=O)C(=O)NCc1ccccc1` [LACOSAMIDE]?
**A.** Activity [8]: inactive; Activity [9]: inactive; TD50 [10]: > 500 mg/kg; Activity [11]: Active

**Q.** Which TD50 at 4 h [12] does the source give for `COC[C@@H](NC(C)=O)C(=O)NCc1ccc(C#Cc2cccc(F)c2)cc1` here?
**A.** 100 mg/kg

**Q.** What about the ED50 [13] of the same compound?
**A.** 1.4 mg/kg

**Q.** And the ED50 [14]?
**A.** > 30 mg/kg

**Q.** And the ED50 [2]?
**A.** < 100 mg/kg

**Q.** What about the TD50 at 4 h [15] of the same compound?
**A.** 63 mg/kg

**Q.** What does the source list for `CC(=O)NCC(=O)NCc1ccc(OCc2cccc(F)c2)cc1`?
**A.** ED50 [16]: 18 mg/kg; TD50 [17]: > 500 mg/kg; TD50 at 4 h [12]: > 300 mg/kg; ED50 [18]: 30 mg/kg; Ratio TD50/ED50 [7]: >16; Activity [8]: inactive; Activity [9]: inactive; ED50 [2]: 100 mg/kg; ED50 [19]: 31 mg/kg

**Q.** For `CC(=O)NC(C(=O)NCc1ccccc1)c1ccco1` (racemic), which TD50 [20] is on record?
**A.** 40 mg/kg

**Q.** Which TD50 at 0.5 h [1] does the source give for `COC[C@@H](NC(C)=O)C(=O)NCc1ccc(OCc2ccc(F)cc2)cc1` here?
**A.** 30 mg/kg

**Q.** And the ED50 [3]?
**A.** 10 mg/kg

**Q.** For `COC[C@@H](NC(C)=O)C(=O)NCc1ccc(CCc2cccc(F)c2)cc1`, which TD50 [17] is on record?
**A.** > 30 mg/kg

**Q.** What about the TD50 at 0.5 h [1] of the same compound?
**A.** 30 mg/kg

**Q.** And the ED50 [3]?
**A.** 10 mg/kg

**Q.** And the ED50 [19]?
**A.** < 30 mg/kg

**Q.** For `COC[C@@H](NC(C)=O)C(=O)NCc1ccc(-c2cccc(F)c2)cc1`, which “Ratio TD50/ED50” value [7] is on record?
**A.** >250

**Q.** What about the TD50 at 0.5 h [1] of the same compound?
**A.** 100 mg/kg

**Q.** What about the ED50 [3] of the same compound?
**A.** 10 mg/kg

**Q.** And the ED50 [19]?
**A.** 2.4 mg/kg

**Q.** And the TD50 [21]?
**A.** > 500 mg/kg

**Q.** And the ED50 [22]?
**A.** < 30 mg/kg

**Q.** Which ED50 [4] does the source give for `COC[C@@H](NC(C)=O)C(=O)NCc1ccc(Oc2cccc(F)c2)cc1` here?
**A.** 5.5 mg/kg

**Q.** What about the ED50 [23] of the same compound?
**A.** 10 mg/kg

**Q.** And the “Ratio TD50/ED50” value [6]?
**A.** 4.2

**Q.** What about the ED50 [24] of the same compound?
**A.** < 10 mg/kg

**Q.** And the TD50 [25]?
**A.** > 10 mg/kg

**Q.** Which TD50 at 0.5 h [1] does the source give for `COC[C@@H](NC(C)=O)C(=O)NCc1ccc(NCc2cccc(F)c2)cc1` here?
**A.** 30 mg/kg

**Q.** And the ED50 [3]?
**A.** 10 mg/kg

**Q.** Which TD50 at 0.5 h [1] does the source give for `COC[C@@H](NC(C)=O)C(=O)NCc1ccc(COCc2cccc(F)c2)cc1` here?
**A.** 30 mg/kg

**Q.** What about the ED50 [3] of the same compound?
**A.** 30 mg/kg

**Q.** What does the source list for `C[C@@H](NCc1ccc(OCc2cccc(F)c2)cc1)C(N)=O`?
**A.** TD50 [20]: 580 mg/kg; Ratio TD50/ED50 [6]: 88; Activity [8]: inactive; Activity [9]: inactive; ED50 [26]: 7.2 mg/kg

**Q.** With `CCC1(c2ccccc2)C(=O)NC(=O)NC1=O` as the compound, how does the Activity [8] read?
**A.** inactive

**Q.** And the Activity [9]?
**A.** inactive
